The record followed here is PubChem BioAssay.

A short description of experiment [1]: Her2 expression decrease, cell viability multiplex – SKBR3 breast tumor cells, AlphaScreen, ATP viability, primary screen (AID 461).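 As to Her2 level: lower value means less Her2 protein in the cells.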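 As to viability: percent of carrier control wells set as 100% viability.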 To be noted: SKBR3 Her2 protein level, 18-24 h, measured here: SKBR3 viability, ATP luminescence, at 10 µM.
The target of experiment [2] is Receptor tyrosine-protein kinase erbB-2 (Homo sapiens) (UniProt P04626). The experiment is described as above. To be noted: 18-24 h, at 10 µM, stronger effect = lower value.
Sequence of Receptor tyrosine-protein kinase erbB-2 (Homo sapiens) (P04626 whole entry, looked up): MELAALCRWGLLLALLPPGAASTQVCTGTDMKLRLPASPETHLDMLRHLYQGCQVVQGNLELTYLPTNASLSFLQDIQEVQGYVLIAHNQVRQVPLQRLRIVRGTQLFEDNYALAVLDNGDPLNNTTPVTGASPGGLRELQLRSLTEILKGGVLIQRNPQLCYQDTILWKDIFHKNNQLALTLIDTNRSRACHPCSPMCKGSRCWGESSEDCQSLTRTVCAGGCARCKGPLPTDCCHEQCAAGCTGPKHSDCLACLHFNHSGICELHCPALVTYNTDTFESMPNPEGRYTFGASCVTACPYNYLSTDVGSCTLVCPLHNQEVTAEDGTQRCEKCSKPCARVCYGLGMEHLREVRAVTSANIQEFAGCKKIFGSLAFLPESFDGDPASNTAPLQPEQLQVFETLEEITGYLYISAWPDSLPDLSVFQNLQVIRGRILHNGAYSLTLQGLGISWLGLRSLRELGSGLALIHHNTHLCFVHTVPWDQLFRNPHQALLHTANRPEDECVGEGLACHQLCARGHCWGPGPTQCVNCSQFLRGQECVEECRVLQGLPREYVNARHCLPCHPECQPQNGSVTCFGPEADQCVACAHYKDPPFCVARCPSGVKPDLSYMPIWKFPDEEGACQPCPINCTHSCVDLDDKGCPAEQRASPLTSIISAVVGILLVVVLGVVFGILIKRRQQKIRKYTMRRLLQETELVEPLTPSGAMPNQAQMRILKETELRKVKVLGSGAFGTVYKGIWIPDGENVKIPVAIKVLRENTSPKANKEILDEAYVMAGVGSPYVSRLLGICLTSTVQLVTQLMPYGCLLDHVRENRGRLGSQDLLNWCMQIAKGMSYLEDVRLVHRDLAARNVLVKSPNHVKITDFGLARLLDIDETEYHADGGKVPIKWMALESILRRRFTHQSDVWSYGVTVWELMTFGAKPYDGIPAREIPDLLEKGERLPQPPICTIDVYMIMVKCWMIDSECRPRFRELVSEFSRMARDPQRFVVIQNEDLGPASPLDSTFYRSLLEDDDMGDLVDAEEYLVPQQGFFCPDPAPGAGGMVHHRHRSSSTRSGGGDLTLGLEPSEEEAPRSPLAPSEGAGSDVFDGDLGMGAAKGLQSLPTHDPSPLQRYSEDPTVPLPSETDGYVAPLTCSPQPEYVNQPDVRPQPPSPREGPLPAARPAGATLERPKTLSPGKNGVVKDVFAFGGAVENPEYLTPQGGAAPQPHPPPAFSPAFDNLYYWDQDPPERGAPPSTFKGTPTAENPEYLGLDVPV
A short description of experiment [3]: reduced viability of SK-BR-3 breast cancer cells – cell-based, 24 h, human, pilot screen (AID 572;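 active = viability at or below 10% of carrier control in both of two separate runs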;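 also: compound exposure lasted between 18 and 24 h rather than exactly 24 h; 100% = carrier-treated control wells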). To be noted: SK-BR-3 viability, CellTiter-Glo luminescence, at 10 µM, stronger effect = lower value.
Experiment [4] can be described thus: HUVEC growth inhibition – cell-based, human, primary screen (AID 575;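 active = viability at or below 30% in both replicate assays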;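 also: 100% = median of untreated cell wells with 0.1% DMSO on each plate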). To be noted: HUVEC proliferation, CellTiter-Glo luminescence, 72 h; at 10 µM; stronger effect = lower value. An outline of the steps:
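Material: primary human umbilical vein endothelial cells / Schedule: 72 h exposure, 37 °C, 5% CO2, 30 min RT equilibration / Signal: ATP-based CellTiter-Glo luminescent read / Read-out basis: percent of median DMSO-control luminescence / Control set: 32 DMSO-only cell-control wells (high), 32 MePR drug-control wells (low) per plate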
A general note: Cellular ATP, detected with luciferase, serves as a proxy for viable cell number.

Experiment [5] in a line: H69AR cell proliferation blockers – human, duplicate replicates, primary screen (AID 580;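 active = viability at or under a set limit in both replicates, limit being median viability minus 3 SD, cut at about 48% in these data, passing the limit was not always enough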;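 also: 100% = mean luminescence of untreated wells and 0% = no signal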). Conditions: H69AR lung tumor cells viability, ATP luminescence, 72 h; at 10 µM; stronger effect = lower value.
The nature of experiment [6]: MRP1 drug-resistance reversers in H69AR cells – cell-based, doxorubicin co-treatment, pilot screen (AID 601;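 active = viability loss from added drug above about 55%, and viability with drug at most 40%, in both replicates, limit read from the data, passing the limit was not always enough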). Conditions: CellTiter-Glo, 72 h, at 10 µM; for differential viability (reversal): stronger effect = higher value.
Experiment [7] is described as follows: yeast transport mutant growth inhibition pilot in 384-well plates, post-Golgi transport modulator project (AID 636; in the data active = inhibition above about 31%). To be noted: absorbance 615 nm, about 18 h, stronger effect = higher value.
Experiment [8] is described as follows: growth suppression of yeast trafficking mutant, preliminary HTS, modulators of trafficking downstream of Golgi apparatus project, 1536-format plate, OD 615 nm (AID 637; in the data active = inhibition above about 30%). To be noted: yeast transport mutant growth, absorbance 615 nm, 18 h; stronger effect = higher value.
Setting [9] is: H69AR cells + 2 uM doxorubicin, measured here: viability with 2 uM doxorubicin, stronger effect = lower value.
Where [10] appears, read: H69AR cells, compound alone cytotoxicity.

Usually viability stands for a read-out of living cells in per cent, often relative to untreated cells. By inhibition is commonly meant the change of the read-out against control, counted positive when it falls.

Structures are written as SMILES. Activity calls are given as the source filed them.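 The calls were made as follows, unless noted: active = Her2 level under about 52% in both replicate screens, with viability over 70% of control (limit read from the data); inconclusive = Her2 under the limit in one screen only, or viability under 70%; inactive = Her2 level above the set limit.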

With `CC(=O)Nc1ccc(OCC(O)Cn2nc(C)nc2C)cc1` (stereo not given), the viability in experiment [1] is 93%; in experiment [3] it was 93% (inactive); in experiment [4], 81.3% (inactive); in experiment [5] it was 91% (inactive); in experiment [6] (setting [9]), 96.5%; in experiment [6] (setting [10]), 91%. For the same compound, the Her2 level in experiment [2] was 86.5% (inactive). Also, in experiment [6] (H69AR cells + 2 uM doxorubicin), the differential viability (reversal) was -5.46% (inactive). Moreover, the figures for the inhibition in experiment [7] and in experiment [8] were -1.67% (inactive) and -4.83% (inactive), respectively.
Consider `Cc1ccc(-c2noc(C3CCCN(C(=O)c4ccccc4)C3)n2)o1` (stereo not given), for which the viability in experiment [1] was 86%; in experiment [3] it was 86% (inactive); in experiment [4], 94.8% (inactive); in experiment [5] it was 95.1% (inactive); in experiment [6] (setting [9]), 91%; in experiment [6] (setting [10]), 95.1%. Moreover, in experiment [2], the Her2 level is 95% (inactive). Also, the differential viability (reversal) in experiment [6] (H69AR cells + 2 uM doxorubicin) is 4.09% (inactive). For the same compound, the inhibition was -5.66% (inactive) in experiment [7] and 0.33% (inactive) in experiment [8].
On to `CCCC(=O)N=C1SC2CS(=O)(=O)CC2N1c1ccc(CC)cc1` (stereo not given), for which the viability in experiment [1] was 97.5%; in experiment [3] it was 97.5% (inactive); in experiment [4] it was 83.2% (inactive); in experiment [5], 93.2% (inactive); in experiment [6] (setting [9]) it was 85.4%; in experiment [6] (setting [10]) it was 93.2%. Moreover, in experiment [2], the Her2 level is 80% (inactive). Besides, in experiment [6] (H69AR cells + 2 uM doxorubicin), the differential viability (reversal) was 7.88% (inactive). Besides, the inhibition was -5.33% (inactive) in experiment [7] and 3.61% (inactive) in experiment [8].
`CC(C)(C)n1nc2c(c1NC(=O)COc1ccc(Cl)cc1)CSC2`: the viability is 97.5% in experiment [1]; 97.5% (inactive) in experiment [3]; 80.5% (inactive) in experiment [4]; 91.4% (inactive) in experiment [5]; 102% in experiment [6] (setting [9]); 91.4% in experiment [6] (setting [10]). The Her2 level in experiment [2] is 79.5% (inactive). In addition, the differential viability (reversal) in experiment [6] (H69AR cells + 2 uM doxorubicin) was -10.3% (inactive). The inhibition in experiment [7] is -5% (inactive); in experiment [8] it was -0.16% (inactive).
For the compound `CC(C)C(OC(=O)c1ccco1)C(=O)NCc1ccccc1` (stereo not given), the viability in experiment [1] was 91.5%; in experiment [3] it was 91.5% (inactive); in experiment [4], 92.5% (inactive); in experiment [5], 99.1% (inactive); in experiment [6] (setting [9]), 90.4%; in experiment [6] (setting [10]), 99.1%. The Her2 level in experiment [2] is 97% (inactive). The differential viability (reversal) in experiment [6] (H69AR cells + 2 uM doxorubicin) was 8.63% (inactive). Besides, the inhibition is 0% (inactive) in experiment [7] and -4.6% (inactive) in experiment [8].
For `COc1cc(C)c(-c2cc(C(=O)O)c(C)o2)cc1C(C)C`, the viability in experiment [1] was 99.5%; in experiment [3], 99.5% (inactive); in experiment [4] it was 95.7% (inactive); in experiment [5] it was 91.8% (inactive); in experiment [6] (setting [9]) it was 85%; in experiment [6] (setting [10]) it was 91.8%. Besides, the Her2 level in experiment [2] is 88% (inactive). Moreover, the differential viability (reversal) in experiment [6] (H69AR cells + 2 uM doxorubicin) was 6.8% (inactive). Moreover, the results for the inhibition in experiment [7] and in experiment [8] were -3.87% (inactive) and -5.4% (inactive), respectively.
In the case of `O=C(Nc1ccc(N2C(=O)C3C4C=CC(C4)C3C2=O)cc1)Nc1cccnc1` (stereo not given), the viability in experiment [1] was 108%; in experiment [3] it was 108% (inactive); in experiment [4], 75.3% (inactive); in experiment [5] it was 86% (inactive); in experiment [6] (setting [9]) it was 86.1%; in experiment [6] (setting [10]), 86%. In addition, the Her2 level in experiment [2] is 83% (inactive). Besides, the differential viability (reversal) in experiment [6] (H69AR cells + 2 uM doxorubicin) is -0.065% (inactive). For the same compound, the inhibition in experiment [7] is -3.29% (inactive); in experiment [8] it was -1.33% (inactive).
For `Cc1ccc(NC(=O)C2CCCN2C(=O)Oc2ccccc2)cc1` (stereo not given), the viability in experiment [1] was 90.5%; in experiment [3], 90.5% (inactive); in experiment [4], 107% (inactive); in experiment [5] it was 91.5% (inactive); in experiment [6] (setting [9]), 91.9%; in experiment [6] (setting [10]) it was 91.5%. In experiment [2], the Her2 level was 94.5% (inactive). Further, in experiment [6] (H69AR cells + 2 uM doxorubicin), the differential viability (reversal) is -0.415% (inactive). Also, the inhibition was -6.4% (inactive) in experiment [7] and -1.64% (inactive) in experiment [8].
Regarding `O=C1CC(c2cccc(Cl)c2)Cc2nc(N3CCN(c4ccccc4)CC3)ncc21` (stereo not given), the viability in experiment [1] was 88%; in experiment [3] it was 88% (inactive); in experiment [4] it was 95.7% (inactive); in experiment [5], 91.3% (inactive); in experiment [6] (setting [9]), 91.3%; in experiment [6] (setting [10]) it was 91.3%. The Her2 level in experiment [2] was 118% (inactive). Further, in experiment [6] (H69AR cells + 2 uM doxorubicin), the differential viability (reversal) was -0.02% (inactive). Further, the results for the inhibition in experiment [7] and in experiment [8] were 1.3% (inactive) and 2.67% (inactive), respectively.
In the case of `O=c1c(F)cn(C2CCCO2)c(=O)n1Cc1c(F)cccc1Cl` (stereo not given), the viability is 94.5% in experiment [1]; 94.5% (inactive) in experiment [3]; 92.8% (inactive) in experiment [4]; 91.1% (inactive) in experiment [5]; 93.2% in experiment [6] (setting [9]); 91.1% in experiment [6] (setting [10]). In addition, in experiment [2], the Her2 level was 94% (inactive). Besides, in experiment [6] (H69AR cells + 2 uM doxorubicin), the differential viability (reversal) is -2.1% (inactive). In addition, the inhibition in experiment [7] is -0.13% (inactive); in experiment [8] it was -8.39% (inactive).
As to `CN1C(=O)NC(NC(=O)C2CCCCC2)(C(F)(F)F)C1=O` (stereo not given), the viability in experiment [1] was 93%; in experiment [3], 93% (inactive); in experiment [4] it was 98.7% (inactive); in experiment [5] it was 106% (inactive); in experiment [6] (setting [9]), 99.8%; in experiment [6] (setting [10]), 106%. Also, the Her2 level in experiment [2] is 85% (inactive). Besides, in experiment [6] (H69AR cells + 2 uM doxorubicin), the differential viability (reversal) is 6.06% (inactive). Moreover, the results for the inhibition in experiment [7] and in experiment [8] were -0.92% (inactive) and -0.65% (inactive), respectively.
`CCOc1ccccc1NC(=O)CCN1CCN(S(=O)(=O)c2ccc(Br)cc2)CC1`: the viability was 119% in experiment [1]; 119% (inactive) in experiment [3]; 100% (inactive) in experiment [4]; 86.9% (inactive) in experiment [5]; 75.7% in experiment [6] (setting [9]); 86.9% in experiment [6] (setting [10]). Moreover, the Her2 level in experiment [2] was 87.5% (inactive). In addition, the differential viability (reversal) in experiment [6] (H69AR cells + 2 uM doxorubicin) was 11.2% (inactive). The inhibition is -6.8% (inactive) in experiment [7] and 1.13% (inactive) in experiment [8].
As for `Cn1c(=O)c2c(nc(SCC(=O)O)n2Cc2cccc(C(F)(F)F)c2)n(C)c1=O`, the viability in experiment [1] is 97.5%; in experiment [3] it was 97.5% (inactive); in experiment [4], 94.7% (inactive); in experiment [5] it was 95.6% (inactive); in experiment [6] (setting [9]) it was 90.2%; in experiment [6] (setting [10]), 95.6%. The Her2 level in experiment [2] is 84% (inactive). Also, the differential viability (reversal) in experiment [6] (H69AR cells + 2 uM doxorubicin) is 5.41% (inactive). Also, the inhibition in experiment [7] is -4.67% (inactive); in experiment [8], 0.81% (inactive).
As for `O=C(CSC1=NC(=O)C(Cc2ccccc2)C(=O)N1)NC1CCCCC1` (stereo not given), the viability in experiment [1] was 100%; in experiment [3] it was 100% (inactive); in experiment [4], 87.8% (inactive); in experiment [5], 91.7% (inactive); in experiment [6] (setting [9]), 83.2%; in experiment [6] (setting [10]), 91.7%. Moreover, the Her2 level in experiment [2] is 118% (inactive). Moreover, the differential viability (reversal) in experiment [6] (H69AR cells + 2 uM doxorubicin) was 8.56% (inactive). The inhibition in experiment [7] is -0.53% (inactive); in experiment [8] it was 23.1% (inactive).
`CCSc1ncc(C#N)c(=O)[nH]1`: the viability was 117% in experiment [1]; 117% (inactive) in experiment [3]; 96.5% (inactive) in experiment [4]; 95% (inactive) in experiment [5]; 97.6% in experiment [6] (setting [9]); 95% in experiment [6] (setting [10]). The Her2 level in experiment [2] is 119% (inactive). Also, in experiment [6] (H69AR cells + 2 uM doxorubicin), the differential viability (reversal) was -2.66% (inactive). Moreover, the inhibition is -7.76% (inactive) in experiment [7] and -3.28% (inactive) in experiment [8].
